Reference: ChEMBL document CHEMBL4689842, “EUbOPEN Chemogenomics Library wave 1” (2021)

Tests used:
Format in all cases: toxicity, cell-based
Fibroblast [1] = assay: Multiplex assay against human fibroblast
Outline: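 Cells were classed with CellPathfinder machine-learning gating, first as Hoechst high-intensity objects or normal cells, then (normal cells) as healthy, pyknosed or fragmented nuclei, and finally (pyknosed cells) as mitotic or apoptotic. Staining of live cells at seeding used Hoechst33342, BioTracker Green Microtubule Cytoskeleton Dye, MitoTracker Red and Annexin V Alexa Fluor 680, with imaging on a CQ1 microscope at 37°C and 5% CO2 after compound addition. Tubulin, mitochondrial-mass and membrane-permeability phenotypes are per cents of healthy-nucleus cells.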

Fibroblast [2] = assay: Incucyte cell viability with human fibroblast; conditions: 10 µM, compound concentration 10 uM; also: filed as whole numbers so only -1 and 0 and 1 occur
U2OS = assay: Incucyte cell viability with U2OS; conditions: human, 10 µM, compound concentration 10 uM; also: filed as whole numbers so only -1 and 0 and 1 occur
[3] = 12 h, 1 µM, compound concentration 1 uM, replicate 1
[4] = 12 h, 1 µM, compound concentration 1 uM, replicate 2
[5] = 12 h, 10 µM, compound concentration 10 uM, replicate 1
[6] = 12 h, 10 µM, compound concentration 10 uM, replicate 2
[7] = 24 h, 1 µM, compound concentration 1 uM, replicate 1
[8] = 24 h, 1 µM, compound concentration 1 uM, replicate 2
[9] = 24 h, 10 µM, compound concentration 10 uM, replicate 1
[10] = 24 h, 10 µM, compound concentration 10 uM, replicate 2
[11] = 48 h, 1 µM, compound concentration 1 uM, replicate 1
[12] = 48 h, 1 µM, compound concentration 1 uM, replicate 2
[13] = 48 h, 10 µM, compound concentration 10 uM, replicate 1
[14] = 48 h, 10 µM, compound concentration 10 uM, replicate 2
[15] = 0 h, replicate number 1, timepoint 0 hours
[16] = 6 h, replicate number 1, timepoint 6 hours
[17] = 12 h, replicate number 1, timepoint 12 hours
[18] = 18 h, replicate number 1, timepoint 18 hours
[19] = 18 h, replicate number 2, timepoint 18 hours
[20] = 24 h, replicate number 1, timepoint 24 hours

Nc1ccc(C(=O)Nc2cccc(-c3nc(N4CCOCC4)c4oc5ncccc5c4n3)c2)cn1
Population Apoptotic (%) (Fibroblast [1]; [3]): 63% | Population Fragmented Nuclei (%) (Fibroblast [1]; [3]): 24% | Population Healthy Nuclei (%) (Fibroblast [1]; [3]): 43% | Population Hoechst High Intensity Objects (%) (Fibroblast [1]; [3]): 14% | Population Mitochondria Different-Phenotype (%) (Fibroblast [1]; [3]): 4% | Population Mitotic Cells (%) (Fibroblast [1]; [3]): 36% | Population Normal (%) (Fibroblast [1]; [3]): 85% | Population Pyknosed Nuclei (%) (Fibroblast [1]; [3]): 31% | Population Tubulin-Different-Phenotype (%) (Fibroblast [1]; [3]): 60% | Total Cell Count (Fibroblast [1]; [3]): 134 | Population Apoptotic (%) (Fibroblast [1]; [4]): 9% | Population Fragmented Nuclei (%) (Fibroblast [1]; [4]): 20% | Population Healthy Nuclei (%) (Fibroblast [1]; [4]): 61% | Population Hoechst High Intensity Objects (%) (Fibroblast [1]; [4]): 10% | Population Mitochondria Different-Phenotype (%) (Fibroblast [1]; [4]): 21% | Population Mitotic Cells (%) (Fibroblast [1]; [4]): 90% | Population Normal (%) (Fibroblast [1]; [4]): 89% | Population Pyknosed Nuclei (%) (Fibroblast [1]; [4]): 17% | Population Tubulin-Different-Phenotype (%) (Fibroblast [1]; [4]): 28% | Total Cell Count (Fibroblast [1]; [4]): 55 | Population Apoptotic (%) (Fibroblast [1]; [5]): 54% | Population Fragmented Nuclei (%) (Fibroblast [1]; [5]): 57% | Population Healthy Nuclei (%) (Fibroblast [1]; [5]): 28% | Population Hoechst High Intensity Objects (%) (Fibroblast [1]; [5]): 41% | Population Mitochondria Different-Phenotype (%) (Fibroblast [1]; [5]): 9% | Population Mitotic Cells (%) (Fibroblast [1]; [5]): 45% | Population Normal (%) (Fibroblast [1]; [5]): 58% | Population Pyknosed Nuclei (%) (Fibroblast [1]; [5]): 13% | Population Tubulin-Different-Phenotype (%) (Fibroblast [1]; [5]): 80% | Total Cell Count (Fibroblast [1]; [5]): 554 | Population Apoptotic (%) (Fibroblast [1]; [6]): 51% | Population Fragmented Nuclei (%) (Fibroblast [1]; [6]): 62% | Population Healthy Nuclei (%) (Fibroblast [1]; [6]): 15% | Population Hoechst High Intensity Objects (%) (Fibroblast [1]; [6]): 19% | Population Mitochondria Different-Phenotype (%) (Fibroblast [1]; [6]): 76% | Population Mitotic Cells (%) (Fibroblast [1]; [6]): 48% | Population Normal (%) (Fibroblast [1]; [6]): 80% | Population Pyknosed Nuclei (%) (Fibroblast [1]; [6]): 22% | Population Tubulin-Different-Phenotype (%) (Fibroblast [1]; [6]): 90% | Total Cell Count (Fibroblast [1]; [6]): 69 | Population Apoptotic (%) (Fibroblast [1]; [7]): 38% | Population Fragmented Nuclei (%) (Fibroblast [1]; [7]): 38% | Population Healthy Nuclei (%) (Fibroblast [1]; [7]): 39% | Population Hoechst High Intensity Objects (%) (Fibroblast [1]; [7]): 16% | Population Mitochondria Different-Phenotype (%) (Fibroblast [1]; [7]): 3% | Population Mitotic Cells (%) (Fibroblast [1]; [7]): 61% | Population Normal (%) (Fibroblast [1]; [7]): 83% | Population Pyknosed Nuclei (%) (Fibroblast [1]; [7]): 21% | Population Tubulin-Different-Phenotype (%) (Fibroblast [1]; [7]): 64% | Total Cell Count (Fibroblast [1]; [7]): 169 | Population Apoptotic (%) (Fibroblast [1]; [8]): 21% | Population Fragmented Nuclei (%) (Fibroblast [1]; [8]): 28% | Population Healthy Nuclei (%) (Fibroblast [1]; [8]): 52% | Population Hoechst High Intensity Objects (%) (Fibroblast [1]; [8]): 5% | Population Mitochondria Different-Phenotype (%) (Fibroblast [1]; [8]): 42% | Population Mitotic Cells (%) (Fibroblast [1]; [8]): 78% | Population Normal (%) (Fibroblast [1]; [8]): 95% | Population Pyknosed Nuclei (%) (Fibroblast [1]; [8]): 18% | Population Tubulin-Different-Phenotype (%) (Fibroblast [1]; [8]): 27% | Total Cell Count (Fibroblast [1]; [8]): 57 | Population Apoptotic (%) (Fibroblast [1]; [9]): 68% | Population Fragmented Nuclei (%) (Fibroblast [1]; [9]): 53% | Population Healthy Nuclei (%) (Fibroblast [1]; [9]): 32% | Population Hoechst High Intensity Objects (%) (Fibroblast [1]; [9]): 46% | Population Mitochondria Different-Phenotype (%) (Fibroblast [1]; [9]): 30% | Population Mitotic Cells (%) (Fibroblast [1]; [9]): 31% | Population Normal (%) (Fibroblast [1]; [9]): 53% | Population Pyknosed Nuclei (%) (Fibroblast [1]; [9]): 13% | Population Tubulin-Different-Phenotype (%) (Fibroblast [1]; [9]): 76% | Total Cell Count (Fibroblast [1]; [9]): 514 | Population Apoptotic (%) (Fibroblast [1]; [10]): 84% | Population Fragmented Nuclei (%) (Fibroblast [1]; [10]): 60% | Population Healthy Nuclei (%) (Fibroblast [1]; [10]): 5% | Population Hoechst High Intensity Objects (%) (Fibroblast [1]; [10]): 19% | Population Mitochondria Different-Phenotype (%) (Fibroblast [1]; [10]): 100% | Population Mitotic Cells (%) (Fibroblast [1]; [10]): 15% | Population Normal (%) (Fibroblast [1]; [10]): 80% | Population Pyknosed Nuclei (%) (Fibroblast [1]; [10]): 34% | Population Tubulin-Different-Phenotype (%) (Fibroblast [1]; [10]): 100% | Total Cell Count (Fibroblast [1]; [10]): 80 | Population Apoptotic (%) (Fibroblast [1]; [11]): 66% | Population Fragmented Nuclei (%) (Fibroblast [1]; [11]): 47% | Population Healthy Nuclei (%) (Fibroblast [1]; [11]): 45% | Population Hoechst High Intensity Objects (%) (Fibroblast [1]; [11]): 17% | Population Mitochondria Different-Phenotype (%) (Fibroblast [1]; [11]): 0% | Population Mitotic Cells (%) (Fibroblast [1]; [11]): 33% | Population Normal (%) (Fibroblast [1]; [11]): 82% | Population Pyknosed Nuclei (%) (Fibroblast [1]; [11]): 7% | Population Tubulin-Different-Phenotype (%) (Fibroblast [1]; [11]): 60% | Total Cell Count (Fibroblast [1]; [11]): 190 | Population Apoptotic (%) (Fibroblast [1]; [12]): 0% | Population Fragmented Nuclei (%) (Fibroblast [1]; [12]): 58% | Population Healthy Nuclei (%) (Fibroblast [1]; [12]): 41% | Population Hoechst High Intensity Objects (%) (Fibroblast [1]; [12]): 25% | Population Mitochondria Different-Phenotype (%) (Fibroblast [1]; [12]): 3% | Population Mitotic Cells (%) (Fibroblast [1]; [12]): 0% | Population Normal (%) (Fibroblast [1]; [12]): 74% | Population Pyknosed Nuclei (%) (Fibroblast [1]; [12]): 0% | Population Tubulin-Different-Phenotype (%) (Fibroblast [1]; [12]): 76% | Total Cell Count (Fibroblast [1]; [12]): 205 | Population Apoptotic (%) (Fibroblast [1]; [13]): 51% | Population Fragmented Nuclei (%) (Fibroblast [1]; [13]): 51% | Population Healthy Nuclei (%) (Fibroblast [1]; [13]): 25% | Population Hoechst High Intensity Objects (%) (Fibroblast [1]; [13]): 49% | Population Mitochondria Different-Phenotype (%) (Fibroblast [1]; [13]): 46% | Population Mitotic Cells (%) (Fibroblast [1]; [13]): 48% | Population Normal (%) (Fibroblast [1]; [13]): 50% | Population Pyknosed Nuclei (%) (Fibroblast [1]; [13]): 23% | Population Tubulin-Different-Phenotype (%) (Fibroblast [1]; [13]): 78% | Total Cell Count (Fibroblast [1]; [13]): 516 | Population Apoptotic (%) (Fibroblast [1]; [14]): 100% | Population Fragmented Nuclei (%) (Fibroblast [1]; [14]): 82% | Population Healthy Nuclei (%) (Fibroblast [1]; [14]): 14% | Population Hoechst High Intensity Objects (%) (Fibroblast [1]; [14]): 67% | Population Mitotic Cells (%) (Fibroblast [1]; [14]): 0% | Population Normal (%) (Fibroblast [1]; [14]): 32% | Population Pyknosed Nuclei (%) (Fibroblast [1]; [14]): 2% | Population Tubulin-Different-Phenotype (%) (Fibroblast [1]; [14]): 73% | Total Cell Count (Fibroblast [1]; [14]): 323 | Growth Rate (Fibroblast [2]; [15]): 0 | Growth Rate (Fibroblast [2]; [16]): 0 | Growth Rate (Fibroblast [2]; [17]): 0 | Growth Rate (Fibroblast [2]; [18]): 0 | Growth Rate (Fibroblast [2]; [19]): 1 | Growth Rate (Fibroblast [2]; [20]): 0 | Growth Rate (U2OS; [15]): 0 | Growth Rate (U2OS; [16]): 1 | Growth Rate (U2OS; [17]): 0 | Growth Rate (U2OS; [18]): 0 | Growth Rate (U2OS; [19]): 1 | Growth Rate (U2OS; [20]): 0
